Calls of active or inactive are those of the source. The rule behind the calls is not given here.
Tests used:
[1] = biological target: T1, Peroxisome proliferator-activated receptor gamma (Homo sapiens, UniProt P37231); assay: Transactivation at Gal4 fused PPARgamma LBD (unknown origin) expressed in African green monkey COS7 cells after 42 hrs by luciferase assay; format: cell-based, COS-7
T1 sequence (P37231 whole entry): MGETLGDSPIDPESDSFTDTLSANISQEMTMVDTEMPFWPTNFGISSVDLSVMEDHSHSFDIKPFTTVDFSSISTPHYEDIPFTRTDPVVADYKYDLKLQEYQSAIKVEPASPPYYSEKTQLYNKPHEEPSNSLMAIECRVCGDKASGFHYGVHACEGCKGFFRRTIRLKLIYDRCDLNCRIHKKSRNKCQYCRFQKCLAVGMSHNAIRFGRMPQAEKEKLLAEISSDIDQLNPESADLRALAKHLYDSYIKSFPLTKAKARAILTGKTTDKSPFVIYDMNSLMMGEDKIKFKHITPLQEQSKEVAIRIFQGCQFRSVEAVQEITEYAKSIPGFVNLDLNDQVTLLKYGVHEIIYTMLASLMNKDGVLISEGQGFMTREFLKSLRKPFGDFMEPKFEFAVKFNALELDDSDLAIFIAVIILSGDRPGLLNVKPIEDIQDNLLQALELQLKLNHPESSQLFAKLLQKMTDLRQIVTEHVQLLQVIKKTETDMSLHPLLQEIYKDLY

[2] = biological target: T2, Peroxisome proliferator-activated receptor gamma (Homo sapiens) (UniProt P37231); assay: Intrinsic activity at Gal4 fused PPARgamma LBD (unknown origin) expressed in African green monkey COS7 cells after 42 hrs by luciferase assay relative to pioglitazone; format: cell-based; conditions: COS-7
T2 sequence (whole entry): T1 sequence (P37231 whole entry)
Summary of the method: (§1)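 COS-7 cells (10⁴/well, 24 h, 37 °C, 5% CO₂) transfected in serum-free medium with pGal5-TK-Luc, pGal4-hPPARγ-LBD and pRenilla-CMV (Lipofectamine 2000). After 4 h, compound or DMSO added across a concentration series. Dual-luciferase readout at 42 h, firefly normalized to Renilla. Maximal activation expressed as % of pioglitazone. Mean SD of three independent experiments, each run in triplicate.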

[3] = biological target: T3, Peroxisome proliferator-activated receptor gamma (Mus musculus, UniProt P37238); assay: Full agonist activity at PPARgamma in mouse 3T3L1 preadipocytes assessed as increase in insulin induced adipocyte differentiation by measuring triglyceride accumulation at 10 uM after 9 days by Oil-Red O staining based assay relative to control; format: cell-based; conditions: 216 h
T3 sequence (P37238 whole entry): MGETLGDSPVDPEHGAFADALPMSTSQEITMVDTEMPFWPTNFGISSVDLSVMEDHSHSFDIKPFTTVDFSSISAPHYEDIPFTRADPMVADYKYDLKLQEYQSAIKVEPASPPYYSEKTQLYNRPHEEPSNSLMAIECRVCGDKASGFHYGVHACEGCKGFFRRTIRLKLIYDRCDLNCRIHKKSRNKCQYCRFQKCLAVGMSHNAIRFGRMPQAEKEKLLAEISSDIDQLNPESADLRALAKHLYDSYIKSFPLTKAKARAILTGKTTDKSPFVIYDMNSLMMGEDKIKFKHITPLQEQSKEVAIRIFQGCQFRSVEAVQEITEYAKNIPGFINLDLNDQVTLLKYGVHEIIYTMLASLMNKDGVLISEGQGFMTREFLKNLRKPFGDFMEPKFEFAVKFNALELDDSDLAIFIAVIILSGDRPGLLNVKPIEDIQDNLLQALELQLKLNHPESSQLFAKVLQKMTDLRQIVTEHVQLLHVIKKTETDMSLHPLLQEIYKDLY
Summary of the method: (§2)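 Postconfluent 3T3-L1 cells (DMEM, 10% FCS) differentiated over 9 days: 3 days with insulin (0.17 µM) plus dexamethasone (1 µM), 3 days with insulin (0.17 µM), then 3 days medium alone. Compound present throughout at 1 or 10 µM; DMSO vehicle. Day 9: PBS wash, Oil-Red O staining 1 h, dye extracted with 80% isopropanol, A515 read, expressed as ratio to vehicle; mean SD, three independent experiments.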

[4] = Growth inhibition of African green monkey COS7 cells at 50 uM after 72 hrs by crystal violet staining based assay; format: cell-based, COS-7; conditions: chlorocebus aethiops; for growth inhibition (GI): cos-7, 72 h, 50 µM; for inhibition at 72 h, 50 µM: COS7 cells, read-out: GI
Summary of the method: (§3)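 Cells seeded in complete DMEM, LNCaP at 5×10⁴/well on poly-D-lysine-coated wells, COS-7 at 3×10⁴/well. After 24 h at 37 °C, compound added at 50 µM final (DMSO vehicle). Exposure 72 h, then PBS wash, fixation in 1% […]/PBS, crystal violet staining of chromatin, absorbance 590 nm. Biomass given as % of vehicle control; mean SD of at least two independent experiments.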

3T3-L1 = assay: Induction of triglyceride accumulation in insulin-stimulated mouse 3T3L1 preadipocytes at 10 uM after 9 days by Oil-Red O staining based assay relative to control
[5] = biological target: T3, Peroxisome proliferator-activated receptor gamma; assay: Full agonist activity at PPARgamma in mouse 3T3L1 preadipocytes assessed as increase in insulin induced adipocyte differentiation by measuring triglyceride accumulation at 1 uM after 9 days by Oil-Red O staining based assay; format: cell-based; conditions: 216 h; summary of the method: as §2
LNCaP = assay: (§4) Growth inhibition of human LNCAP cells expressing PPARgamma at 50 uM after 72 hrs by crystal violet staining based assay; format: functional; summary of the method: as §3
[6] = as §4; format: functional; conditions: read-out: GI; summary of the method: as §3
[7] = biological target: T3, Peroxisome proliferator-activated receptor gamma; assay: Full agonist activity at PPARgamma in mouse 3T3L1 preadipocytes assessed as increase in insulin induced adipocyte differentiation by measuring triglyceride accumulation at 1 to 10 uM after 9 days by Oil-Red O staining based assay relative to control; format: cell-based; conditions: 216 h
[8] = biological target: T2, Peroxisome proliferator-activated receptor gamma (Homo sapiens); assay: Intrinsic activity at Gal4 fused PPARgamma LBD (unknown origin) expressed in African green monkey COS7 cells at 20 uM after 42 hrs by luciferase assay relative to pioglitazone; format: cell-based; conditions: COS-7; summary of the method: as §1

Structure (SMILES)	EC50 [1] [µM]	%max [2] [%]	fold change (FC) [3]	growth inhibition (GI) [4]	fold change (FC) (3T3-L1)	Activity [5]	growth inhibition (GI) (LNCaP)	inhibition of growth at 50 µM [6] [%]	Activity [7]	inhibition at 72 h, 50 µM [4] [%]	%max [8] [%]
CCCc1nc2c(C)cc(-c3nc4ccccc4n3C)cc2n1Cc1ccc(-c2ccccc2C(=O)O)cc1 [TELMISARTAN]	4.71	50.9	2	Non-Toxic	–	–	–	–	–	–	–
CCCc1nc2ccccc2n1Cc1ccc(-c2ccccc2C(=O)O)cc1	4.17 to 4.19	49.6	–	Non-Toxic	3.2	–	–	–	–	–	–
CCCCCCCc1nc2ccccc2n1Cc1ccc(-c2ccccc2C(N)=O)cc1	0.84	32.8	–	Toxic	–	Active	Active	–	–	–	–
CCCc1cc2ccccc2n1Cc1ccc(-c2ccccc2C(N)=O)cc1	–	11	–	–	–	–	–	27.4 to 54.1	–	–	–
CCCCCc1nc2ccccc2n1Cc1ccc(-c2ccccc2C(=O)O)cc1	0.4	55.4	–	Non-Toxic	–	–	–	–	Active	–	–
CCCc1nc2ccccc2n1Cc1ccc(-c2ccccc2C(N)=O)cc1	3.15	21.1	–	–	–	–	–	33	–	33	–
CCCC1Sc2ccccc2N1Cc1ccc(-c2ccccc2C(N)=O)cc1 (stereo not given)	–	–	–	–	–	–	–	79	–	69.2	33.1
CCCCCCc1nc2ccccc2n1Cc1ccc(-c2ccccc2C(=O)O)cc1	0.21	75	–	Non-Toxic	–	–	–	–	Active	–	–
CCCC1Sc2ccccc2N1Cc1ccc(-c2ccccc2C(=O)O)cc1 (stereo not given)	1.05	57.4	> 3	Non-Toxic	–	–	–	–	–	–	–
CCCCCCCc1nc2ccccc2n1Cc1ccc(-c2ccccc2C(=O)O)cc1	0.17	82.5	–	Non-Toxic	–	–	–	–	Active	–	–
CCc1ccc(CCOc2ccc(CC3SC(=O)NC3=O)cc2)nc1 (stereo not given) [PIOGLITAZONE]	–	–	–	Non-Toxic	–	–	–	55.8	–	–	–
CCCc1nc2ccccc2n1Cc1ccc(-c2ccccc2C#N)cc1	5.01	51.3	–	–	–	–	–	61.9	–	61.9	–
CCCc1cc2ccccc2n1Cc1ccc(-c2ccccc2C#N)cc1	8.03	21.7	–	–	–	–	–	27.4 to 54.1	–	36.8	–
CCCc1cc2ccccc2n1Cc1ccc(-c2ccccc2C(=O)O)cc1	1.86	40	> 3	–	–	–	–	27.4 to 54.1	–	–	–
CCCCCCc1nc2ccccc2n1Cc1ccc(-c2ccccc2C(N)=O)cc1	3.06	37.8	–	–	–	Active	–	78.5	–	92.8	–
CCCc1nc2ccccc2n1Cc1ccc(-c2cccc(C(=O)O)c2)cc1	6.24	44.7	–	Non-Toxic	2.5	–	–	–	–	–	–
CCCc1nc2ccccc2n1Cc1ccc(-c2ccc(C(=O)O)cc2)cc1	1.88	84.1	–	Non-Toxic	1.2	–	–	–	–	–	–
CCCCCc1nc2ccccc2n1Cc1ccc(-c2ccccc2C(N)=O)cc1	3.9	16.2	–	Toxic	–	Active	Active	–	–	–	–
